Experiment [1] deals with T1, M-phase inducer phosphatase 1 (Homo sapiens, UniProt P30304).
T1 sequence (P30304 whole entry): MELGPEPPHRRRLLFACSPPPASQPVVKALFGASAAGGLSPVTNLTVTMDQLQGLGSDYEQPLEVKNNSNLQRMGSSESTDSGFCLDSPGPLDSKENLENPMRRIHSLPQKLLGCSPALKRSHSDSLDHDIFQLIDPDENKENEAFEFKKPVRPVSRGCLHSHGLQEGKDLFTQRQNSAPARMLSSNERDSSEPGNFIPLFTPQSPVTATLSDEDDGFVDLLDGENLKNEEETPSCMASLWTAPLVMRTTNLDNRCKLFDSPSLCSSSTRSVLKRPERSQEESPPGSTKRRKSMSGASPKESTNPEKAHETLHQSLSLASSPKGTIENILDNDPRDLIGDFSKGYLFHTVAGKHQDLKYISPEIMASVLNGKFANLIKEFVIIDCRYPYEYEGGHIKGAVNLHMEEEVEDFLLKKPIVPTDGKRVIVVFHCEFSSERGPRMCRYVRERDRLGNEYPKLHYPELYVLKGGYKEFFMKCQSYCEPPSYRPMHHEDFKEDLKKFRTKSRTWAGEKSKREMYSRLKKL
Nature of the experiment: Inhibitory activity against human Cdc25A phosphatase. The note with it: for pIC50: read-out: IC50.

In a further experiment the test system is A549. Nature of the experiment: Cytotoxicity against A549 cell line. The class given is functional, cell-based. The note with it: Homo sapiens. The procedure, abridged:
(§1)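 Tumor cells trypsinized and seeded at 3000 cells/well; after attachment, exposed to a range of compound concentrations for 72 h. MTT (5 mg/mL) was added and incubated 3 h, then medium was removed and formazan dissolved in DMSO. Absorbance read at 550 nm with […] reference.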

Experiment [2] has as its target T2, M-phase inducer phosphatase 2 (Homo sapiens, UniProt P30305).
T2 sequence (P30305 whole entry): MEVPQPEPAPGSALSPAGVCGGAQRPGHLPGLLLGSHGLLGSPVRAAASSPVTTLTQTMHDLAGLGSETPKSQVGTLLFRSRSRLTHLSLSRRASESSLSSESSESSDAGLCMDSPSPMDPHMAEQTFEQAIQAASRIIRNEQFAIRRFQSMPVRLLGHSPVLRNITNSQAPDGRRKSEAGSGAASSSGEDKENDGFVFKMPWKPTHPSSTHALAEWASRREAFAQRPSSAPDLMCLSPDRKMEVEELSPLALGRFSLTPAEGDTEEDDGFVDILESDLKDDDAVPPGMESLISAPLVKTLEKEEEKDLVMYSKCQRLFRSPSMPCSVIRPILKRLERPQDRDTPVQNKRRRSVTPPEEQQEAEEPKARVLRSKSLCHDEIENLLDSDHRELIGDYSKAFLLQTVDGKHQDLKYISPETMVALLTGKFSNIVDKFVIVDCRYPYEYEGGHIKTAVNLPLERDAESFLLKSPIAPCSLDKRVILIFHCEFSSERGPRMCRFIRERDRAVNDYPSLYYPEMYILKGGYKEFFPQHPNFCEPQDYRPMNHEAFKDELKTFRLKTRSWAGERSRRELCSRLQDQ
Nature of the experiment: Inhibitory activity against human Cdc25B phosphatase. The note with it: for pIC50: read-out: IC50.

Experiment [3] addresses T3, Tyrosine-protein phosphatase non-receptor type 1 (Homo sapiens, UniProt P18031).
T3 sequence (P18031 whole entry): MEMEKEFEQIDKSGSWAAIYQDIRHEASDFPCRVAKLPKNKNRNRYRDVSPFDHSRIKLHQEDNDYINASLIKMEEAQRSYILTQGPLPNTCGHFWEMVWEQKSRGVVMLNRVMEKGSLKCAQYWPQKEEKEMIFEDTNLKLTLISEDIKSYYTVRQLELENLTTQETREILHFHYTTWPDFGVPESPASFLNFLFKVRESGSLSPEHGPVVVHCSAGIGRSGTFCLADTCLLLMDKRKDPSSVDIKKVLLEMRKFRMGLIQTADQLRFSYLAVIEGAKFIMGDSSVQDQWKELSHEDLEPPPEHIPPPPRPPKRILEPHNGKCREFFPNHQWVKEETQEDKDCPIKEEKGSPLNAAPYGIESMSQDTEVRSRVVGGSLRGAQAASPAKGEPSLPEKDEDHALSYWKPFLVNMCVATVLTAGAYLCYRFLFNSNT
Nature of the experiment: Inhibitory activity against human PTP1B. The note with it: for pIC50: read-out: IC50. The procedure, abridged: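 GST–PTP1B (30–40 nM) in 50 mM MOPs pH 6.5 with 2 mM DTT, 1 mM EDTA and 2% DMSO. Substrate was 2 mM pNPP.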

The next experiment deals with HCT-116. Nature of the experiment: Cytotoxicity against HCT116 cell line. The format is functional, cell-based. Particulars: Homo sapiens; call rule not given here. An outline of the steps:
as §1

By pIC50 is commonly meant −log10 of the IC50, conventionally taken in molar units.

pIC50: −log10 of the molar value. Where only a bound is given, the exact number is not on record here.

As for `COc1ccc(NC2=C(C(C)C)C(=O)C(=O)c3c2ccc2c3CCCC2(C)C)cc1`, the pIC50 in experiment [1] was 4.93; in the experiment on A549, 5.04; in experiment [2], 5.39; in the experiment on HCT-116 it was 5.26. Moreover, the IC50 entry in experiment [3] is “Not Active”.
In the case of `CC(C)C1=C(Sc2ccc(Br)cc2)c2ccccc2C(=O)C1=O`, the negative-log IC50 (pIC50) was 5.27 in experiment [1]; 5.23 with A549; 5.44 in experiment [2]; 5.12 in experiment [3]; 5.23 with HCT-116.
Take `CC(C)C1=C(Nc2ccc([N+](=O)[O-])cc2)c2ccccc2C(=O)C1=O`: the negative logarithm of the IC50 (pIC50) in experiment [1] was 5.16; in the experiment on A549, 5.18; in experiment [2], 5.27; in experiment [3], 4.72; in the experiment with HCT-116, 5.62.
In the same order, the values of `Cc1ccc(NC2=C(C(C)C)C(=O)C(=O)c3ccccc32)cc1` are 5.15, 5.09, 5.34, 4.71 and 5.21.
For the molecule `CC(C)C1=C(Nc2ccccc2)c2ccccc2C(=O)C1=O`, the pIC50 in experiment [1] is 4.96; in the experiment on A549, 4.60; in experiment [2] it was 5.06; in the experiment with HCT-116, 5.09. For the same molecule, the IC50 entry in experiment [3] is given as “Not Active”.
Take `CC(C)C1=C(Nc2ccc([N+](=O)[O-])cc2)c2ccc3c(c2C(=O)C1=O)CCCC3(C)C`: the IC50 entry in experiment [1], in experiment [2] and in experiment [3] was “Not Active” in each case. In addition, the negative logarithm of the IC50 (pIC50) in the experiment with A549 was 5.27; in the experiment on HCT-116 it was 5.15.
Turning to `Cc1ccc(NC2=C(C(C)C)C(=O)C(=O)c3c2ccc2c3CCCC2(C)C)cc1`, the pIC50 was 4.56 in experiment [1], 5.37 in the experiment with A549, 5.12 in experiment [2] and 4.60 with HCT-116. Also, the IC50 entry in experiment [3] was “Not Active”.
`CC(C)C1=C(Sc2ccccc2)c2ccccc2C(=O)C1=O`: the pIC50 in experiment [1] was 5.23; in the experiment with A549, 5.12; in experiment [2] it was 4.96; in experiment [3], 4.86; in the experiment on HCT-116, 5.10.
For `CC(C)C1=C(Sc2ccccc2)c2ccc3c(c2C(=O)C1=O)CCCC3(C)C`, the pIC50 is 5.40 in experiment [1]; 4.57 in the experiment with A549; 5.29 in experiment [2]; 4.98 in experiment [3]; 5.24 in the experiment with HCT-116.
In the same order, the values of `CC(=O)Nc1ccc(SC2=C(C(C)C)C(=O)C(=O)c3ccccc32)cc1` are 4.66, 5.13, 4.86, 5.12 and 5.20.
In the same order, the values of `CC(C)C1=C(Sc2ccc(Br)cc2)c2ccc3c(c2C(=O)C1=O)CCCC3(C)C` are 4.69, 5.29, 5.42, 5.14 and 5.31.
Turning to `CC(C)C1=C(Sc2ccc(F)cc2)c2ccc3c(c2C(=O)C1=O)CCCC3(C)C`, the pIC50 was 4.66 in experiment [1]; 5.90 with A549; 5.59 in experiment [2]; 5.34 in experiment [3]; 5.24 with HCT-116.
Take `COc1ccc(NC2=C(C(C)C)C(=O)C(=O)c3ccccc32)cc1`: the negative logarithm of the IC50 (pIC50) in experiment [1] was 5.31; with A549, 4.06; in experiment [2] it was 5.33; with HCT-116, 5.39. For the same molecule, in experiment [3], the IC50 result is on record as “Not Active”.
In the same order, the values of `CC(C)C1=C(c2ccccc2)c2ccccc2C(=O)C1=O` are 5.11, 4.61, 5.49, 4.53 and “Not Active”.
For the molecule `CC(=O)Nc1ccc(SC2=C(C(C)C)C(=O)C(=O)c3c2ccc2c3CCCC2(C)C)cc1`, the negative logarithm of the IC50 (pIC50) is 5.22 in experiment [1]; 4.81 in the experiment with A549; 5.31 in experiment [2]; 5.04 in experiment [3]; 5.29 in the experiment with HCT-116.
In the same order, the values of `CC(C)C1=C(c2ccccc2)c2ccc3c(c2C(=O)C1=O)CCCC3(C)C` are 5.40, 5.20, 5.50, 5.39 and 5.20.
In the same order, the values of `CC(C)C1=C(Nc2ccccc2)c2ccc3c(c2C(=O)C1=O)CCCC3(C)C` are 5.06, 4.72, 5.40, 4.57 and 5.20.
In the same order, the values of `CC(C)C1=C(Sc2ccc(F)cc2)c2ccccc2C(=O)C1=O` are 4.89, 4.69, 5.12, 5.14 and 4.68.
As for `CC(C)C1=Cc2ccccc2C(=O)C1=O`, the pIC50 in experiment [1] was 4.95; in the experiment with A549 it was 5.38; in experiment [2], 4.62; in the experiment on HCT-116 it was 5.40. In experiment [3], the IC50 result was “Not Active”.
As for `CC(C)C1=Cc2ccc3c(c2C(=O)C1=O)CCCC3(C)C` [MILTIRONE], the negative-log IC50 (pIC50) is less than 4.15 in experiment [1], 4.61 with A549 and 4.91 in the experiment with HCT-116. The IC50 entry in experiment [2] and in experiment [3] was “Not Active” throughout.

The values above are taken from ChEMBL document CHEMBL1146142, “Synthesis of miltirone analogues as inhibitors of Cdc25 phosphatases” (Bioorg Med Chem Lett, 2006).
